Assay results: ChEMBL document CHEMBL1127381, “Synthesis and 5-lipoxygenase inhibitory activities of some novel 2-substituted 5-benzofuran hydroxamic acids” (J Med Chem, 1994)

Assays:
[1] = biological target: T1, Polyunsaturated fatty acid 5-lipoxygenase (Mus musculus) (UniProt P48999); assay: In vivo inhibition of 5-lipoxygenase (LTC4) in the mouse zymosan peritonitis assay at an oral dose of 30 mg/Kg; format: functional, organism-based
T1 sequence (whole entry): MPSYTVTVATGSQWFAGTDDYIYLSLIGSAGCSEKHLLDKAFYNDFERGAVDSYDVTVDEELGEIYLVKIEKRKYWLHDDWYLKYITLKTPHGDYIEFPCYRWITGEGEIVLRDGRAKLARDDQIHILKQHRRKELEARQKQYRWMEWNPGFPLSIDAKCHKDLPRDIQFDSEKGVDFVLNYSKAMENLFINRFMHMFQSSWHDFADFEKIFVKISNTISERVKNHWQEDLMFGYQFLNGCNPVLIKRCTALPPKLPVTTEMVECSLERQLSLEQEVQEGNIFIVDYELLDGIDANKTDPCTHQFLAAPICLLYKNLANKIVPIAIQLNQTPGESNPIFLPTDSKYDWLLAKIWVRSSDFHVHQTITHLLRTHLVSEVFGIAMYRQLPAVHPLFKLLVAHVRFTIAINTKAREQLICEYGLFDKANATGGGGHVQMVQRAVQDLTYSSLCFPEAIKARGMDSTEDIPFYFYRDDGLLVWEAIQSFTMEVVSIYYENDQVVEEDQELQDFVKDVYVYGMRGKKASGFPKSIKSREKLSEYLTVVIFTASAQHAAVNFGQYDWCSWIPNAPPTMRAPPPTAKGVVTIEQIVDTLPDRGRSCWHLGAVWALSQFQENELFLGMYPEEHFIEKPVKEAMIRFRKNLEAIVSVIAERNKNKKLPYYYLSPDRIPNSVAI
Outline: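 Male CD-1 mice (18–25 g) given compound orally in PEG 200. Zymosan-A (3 mg in 0.9% saline) injected ip 1 h later. Mice killed 15 min after zymosan; peritoneum lavaged with 10 μM indomethacin. Fluid extracted in cold 95% ethanol and dried. LTC4 measured by [3H]RIA on 1:20 dilution. Values are mean percent inhibition per animal ± SEM.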

[2] = biological target: T2, Polyunsaturated fatty acid 5-lipoxygenase (Rattus norvegicus, UniProt P12527); assay: In vitro inhibition of 5-lipoxygenase (5-HETE) derived from the 9000xg supernatant of RBL broken cell assay; format: cell-based
T2 sequence (P12527 whole entry): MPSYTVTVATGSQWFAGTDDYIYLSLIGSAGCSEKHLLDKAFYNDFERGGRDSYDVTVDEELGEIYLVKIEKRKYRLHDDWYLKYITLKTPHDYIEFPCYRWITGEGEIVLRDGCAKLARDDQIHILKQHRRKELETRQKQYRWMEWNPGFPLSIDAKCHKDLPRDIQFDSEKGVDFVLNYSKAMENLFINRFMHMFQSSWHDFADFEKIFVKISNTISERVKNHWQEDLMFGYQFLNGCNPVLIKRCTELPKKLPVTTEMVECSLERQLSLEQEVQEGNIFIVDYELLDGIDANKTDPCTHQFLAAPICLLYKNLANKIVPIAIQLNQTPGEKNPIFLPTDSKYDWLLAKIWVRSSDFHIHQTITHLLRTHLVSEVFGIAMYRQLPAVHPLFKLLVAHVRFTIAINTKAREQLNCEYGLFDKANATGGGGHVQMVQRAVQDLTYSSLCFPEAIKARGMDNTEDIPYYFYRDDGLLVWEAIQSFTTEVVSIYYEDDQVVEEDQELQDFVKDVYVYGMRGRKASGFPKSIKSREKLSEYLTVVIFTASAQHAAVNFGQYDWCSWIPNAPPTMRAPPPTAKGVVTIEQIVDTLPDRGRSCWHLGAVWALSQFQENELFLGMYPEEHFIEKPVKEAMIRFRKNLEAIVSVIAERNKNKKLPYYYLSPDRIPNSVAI
Outline: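 RBL-1 cells grown in suspension, washed, suspended at 5 × 10^7 cells/mL in NaHPO4/CaCl2 buffer, homogenized at 0 °C, spun 9000g for 50 min. Supernatant preincubated with compound 5 min at 37 °C, then [14C]arachidonic acid added and incubated 20 min at 37 °C. Reaction stopped with 2 N formic acid. 5-HETE formation measured radiometrically.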

| SMILES | ED50 [1] | IC50 [2] | inhibition [1] |
| --- | --- | --- | --- |
| CC(c1cc2ccccc2s1)N(O)C(N)=O (configuration not stated) | 2.71 mg/kg | – | – |
| CC(=O)N(O)C(C)c1ccc2oc(-c3ccccc3)cc2c1 (configuration not stated) | 22.1 mg/kg | 490 nM | – |
| CCCCCCCCCCc1cc2cc(C(C)N(O)C(=O)CCCC(=O)OC)ccc2o1 (configuration not stated) | – | 150 nM | 37.3% |
| CC(c1ccc2oc(-c3ccccc3)cc2c1)N(O)C(=O)c1ccco1 (configuration not stated) | – | 40 nM | 32.9% |
| COC(=O)CCCC(=O)N(O)C(C)c1ccc2oc(-c3cc(OC)c(OC)c(OC)c3)cc2c1 (configuration not stated) | – | 40 nM | 42.1% |
| COc1cc(-c2cc3cc(C(C)N(O)C(C)=O)ccc3o2)cc(OC)c1OC (configuration not stated) | – | 310 nM | 42.1% |
| CCCCc1cc2cc(C(C)N(O)C(C)=O)ccc2o1 (configuration not stated) | – | 50 nM | 41.4% |
| CCCCCCCCCCc1cc2cc(C(C)N(O)C(C)=O)ccc2o1 (configuration not stated) | – | 410 nM | 19.5% |
| CC(c1ccc2oc(-c3ccccc3)cc2c1)N(O)C(=O)CO (configuration not stated) | 27.5 mg/kg | 700 nM | – |
| COc1ccc2cc(-c3cc4cc(C(C)N(O)C(C)=O)ccc4o3)ccc2c1 (configuration not stated) | – | 120 nM | 25.6% |
| CC(c1ccc2oc(-c3ccccc3)cc2c1)N(O)C(=O)c1ccccc1 (configuration not stated) | – | – | 46.2% |
| CC(=O)N(O)C(C)c1ccc(OCCc2ccccc2)cc1 (configuration not stated) | – | 410 nM | – |
| COC(=O)CCCC(=O)N(O)C(C)c1ccc2oc(-c3ccccc3)cc2c1 (configuration not stated) | – | 60 nM | – |
| CC(=O)OCC(=O)N(O)C(C)c1ccc2oc(-c3ccccc3)cc2c1 (configuration not stated) | – | 160 nM | 18.9% |
| CCOC(=O)CCC(=O)N(O)C(C)c1ccc2oc(-c3ccccc3)cc2c1 (configuration not stated) | – | 50 nM | – |
| COc1cccc(OC)c1C(=O)N(O)C(C)c1ccc2oc(-c3ccccc3)cc2c1 (configuration not stated) | – | 3000 nM | – |
| CCCCc1cc2cc(C(C)N(O)C(=O)CCCC(=O)OC)ccc2o1 (configuration not stated) | – | 50 nM | 28.6% |
| COc1ccc(C(=O)N(O)C(C)c2ccc3oc(-c4ccccc4)cc3c2)cc1OC (configuration not stated) | – | 200 nM | – |
| CC(c1ccc2oc(-c3ccccc3)cc2c1)N(O)C(N)=O (configuration not stated) | 10.3 mg/kg | 410 nM | – |
| COc1cc(-c2cc3cc(C(C)N(O)C(N)=O)ccc3o2)cc(OC)c1OC (configuration not stated) | 17.5 mg/kg | 50 nM | – |
| COCC(=O)N(O)C(C)c1ccc2oc(-c3ccccc3)cc2c1 (configuration not stated) | 18.6 mg/kg | 160 nM | – |
| CC(c1ccc2oc(-c3ccccc3)cc2c1)N(O)C(=O)c1cccs1 (configuration not stated) | – | 250 nM | 29.1% |
